According to ChEMBL document CHEMBL5724801, “EUbOPEN Chemogenomics Library - Multiplex” (2024):
Where “and” joins values, the source holds several entries; their conditions need not be identical. Identical values can stand only once.

Tested on: Fibroblast
Experiment: Multiplex assay against human fibroblast
Assay type: toxicity, cell-based
Summary of the method: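 With compound added, live cells were imaged on a CQ1 microscope at 37°C and 5% CO2; staining with Hoechst33342, BioTracker Green Microtubule Cytoskeleton Dye, MitoTracker Red and Annexin V Alexa Fluor 680 had been done at seeding. The CellPathfinder machine-learning gating scheme split cells into Hoechst high-intensity objects or normal cells, normal cells into healthy, pyknosed or fragmented nuclei, and pyknosed cells into mitotic or apoptotic. The tubulin, mitochondrial-mass and membrane-permeability phenotypes are per cents of healthy-nucleus cells.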

[1] = 12 h, 1 µM, compound concentration 1 uM
[2] = 12 h, 10 µM, compound concentration 10 uM
[3] = 24 h, 1 µM, compound concentration 1 uM
[4] = 24 h, 10 µM, compound concentration 10 uM
[5] = 48 h, 1 µM, compound concentration 1 uM
[6] = 48 h, 10 µM, compound concentration 10 uM

Structure (SMILES): Cc1sc2c(c1C)C(c1ccc(Cl)cc1)=N[C@H](CC(=O)OC(C)(C)C)c1nnc(C)n1-2
- Population Apoptotic (%) [1]: 43% and 33%
- Population Fragmented Nuclei (%) [1]: 15% and 26%
- Population Healthy Nuclei (%) [1]: 62% and 51%
- Population Hoechst High Intensity Objects (%) [1]: 2% and 5%
- Population Membrane Permeable-Phenotype (%) [1]: 0% and 15%
- Population Mitochondria Different-Phenotype (%) [1]: 5% and 10%
- Population Mitotic Cells (%) [1]: 56% and 66%
- Population Normal (%) [1]: 97% and 94%
- Population Pyknosed Nuclei (%) [1]: 22%
- Population Tubulin-Different-Phenotype (%) [1]: 30% and 46%
- Total Cell Count [1]: 180 and 159
- Population Apoptotic (%) [2]: 43% and 51%
- Population Fragmented Nuclei (%) [2]: 19% and 30%
- Population Healthy Nuclei (%) [2]: 55% and 39%
- Population Hoechst High Intensity Objects (%) [2]: 7% and 5%
- Population Membrane Permeable-Phenotype (%) [2]: 0% and 4%
- Population Mitochondria Different-Phenotype (%) [2]: 15% and 20%
- Population Mitotic Cells (%) [2]: 56% and 48%
- Population Normal (%) [2]: 92% and 94%
- Population Pyknosed Nuclei (%) [2]: 25% and 29%
- Population Tubulin-Different-Phenotype (%) [2]: 90% and 95%
- Total Cell Count [2]: 128 and 169
- Population Apoptotic (%) [3]: 82% and 46%
- Population Fragmented Nuclei (%) [3]: 17% and 29%
- Population Healthy Nuclei (%) [3]: 60% and 50%
- Population Hoechst High Intensity Objects (%) [3]: 2% and 6%
- Population Membrane Permeable-Phenotype (%) [3]: 0% and 11%
- Population Mitochondria Different-Phenotype (%) [3]: 2% and 5%
- Population Normal (%) [3]: 97% and 93%
- Population Pyknosed Nuclei (%) [3]: 21% and 20%
- Population Tubulin-Different-Phenotype (%) [3]: 29% and 51%
- Total Cell Count [3]: 186 and 149
- Population Apoptotic (%) [4]: 75% and 51%
- Population Fragmented Nuclei (%) [4]: 16% and 26%
- Population Healthy Nuclei (%) [4]: 69% and 45%
- Population Hoechst High Intensity Objects (%) [4]: 8% and 4%
- Population Membrane Permeable-Phenotype (%) [4]: 2% and 4%
- Population Mitochondria Different-Phenotype (%) [4]: 19% and 26%
- Population Mitotic Cells (%) [4]: 25% and 48%
- Population Normal (%) [4]: 91% and 95%
- Population Pyknosed Nuclei (%) [4]: 14% and 27%
- Population Tubulin-Different-Phenotype (%) [4]: 76% and 87%
- Total Cell Count [4]: 123 and 165
- Population Apoptotic (%) [5]: 63% and 53%
- Population Fragmented Nuclei (%) [5]: 19% and 29%
- Population Healthy Nuclei (%) [5]: 66% and 49%
- Population Hoechst High Intensity Objects (%) [5]: 5%
- Population Membrane Permeable-Phenotype (%) [5]: 0% and 12%
- Population Mitochondria Different-Phenotype (%) [5]: 2% and 10%
- Population Mitotic Cells (%) [5]: 36% and 46%
- Population Normal (%) [5]: 94% and 95%
- Population Pyknosed Nuclei (%) [5]: 13% and 21%
- Population Tubulin-Different-Phenotype (%) [5]: 28% and 69%
- Total Cell Count [5]: 170 and 140
- Population Apoptotic (%) [6]: 50% and 63%
- Population Fragmented Nuclei (%) [6]: 21% and 35%
- Population Healthy Nuclei (%) [6]: 66% and 51%
- Population Hoechst High Intensity Objects (%) [6]: 1%
- Population Membrane Permeable-Phenotype (%) [6]: 1% and 4%
- Population Mitochondria Different-Phenotype (%) [6]: 13% and 9%
- Population Mitotic Cells (%) [6]: 50% and 36%
- Population Normal (%) [6]: 98%
- Population Pyknosed Nuclei (%) [6]: 12% and 13%
- Population Tubulin-Different-Phenotype (%) [6]: 70% and 88%
- Total Cell Count [6]: 134 and 170

Structure (SMILES): CN(C)CCOc1ccc(/C(=C(/CCCO)c2ccccc2)c2ccc(O)cc2)cc1
- Population Apoptotic (%) [1]: 9.46% and 11.76%
- Population Fragmented Nuclei (%) [1]: 12.72% and 6.58%
- Population Healthy Nuclei (%) [1]: 54.82% and 78.51%
- Population Hoechst High Intensity Objects (%) [1]: 0%
- Population Membrane Permeable-Phenotype (%) [1]: 2.4% and 1.12%
- Population Mitochondria Different-Phenotype (%) [1]: 12.8% and 16.2%
- Population Mitotic Cells (%) [1]: 90.54% and 88.24%
- Population Normal (%) [1]: 100%
- Population Pyknosed Nuclei (%) [1]: 32.46% and 14.91%
- Population Tubulin-Different-Phenotype (%) [1]: 20.8% and 30.73%
- Total Cell Count [1]: 228
- Population Apoptotic (%) [2]: 12.82% and 32.5%
- Population Fragmented Nuclei (%) [2]: 12.81% and 6.25%
- Population Healthy Nuclei (%) [2]: 54.96% and 65.97%
- Population Hoechst High Intensity Objects (%) [2]: 0%
- Population Membrane Permeable-Phenotype (%) [2]: 12.03% and 4.21%
- Population Mitochondria Different-Phenotype (%) [2]: 33.83% and 24.74%
- Population Mitotic Cells (%) [2]: 87.18% and 67.5%
- Population Normal (%) [2]: 100%
- Population Pyknosed Nuclei (%) [2]: 32.23% and 27.78%
- Population Tubulin-Different-Phenotype (%) [2]: 69.92% and 80%
- Total Cell Count [2]: 242 and 288
- Population Fragmented Nuclei (%) [3]: 7.69% and 4.15%
- Population Healthy Nuclei (%) [3]: 73.68% and 82.16%
- Population Hoechst High Intensity Objects (%) [3]: 0%
- Population Membrane Permeable-Phenotype (%) [3]: 2.2% and 3.03%
- Population Mitochondria Different-Phenotype (%) [3]: 9.34% and 7.58%
- Population Mitotic Cells (%) [3]: 93.48% and 78.79%
- Population Normal (%) [3]: 100%
- Population Pyknosed Nuclei (%) [3]: 18.62% and 13.69%
- Population Tubulin-Different-Phenotype (%) [3]: 22.53% and 32.32%
- Total Cell Count [3]: 247 and 241
- Population Apoptotic (%) [4]: 20.78% and 46.67%
- Population Fragmented Nuclei (%) [4]: 6.59% and 4.58%
- Population Healthy Nuclei (%) [4]: 63.57% and 79.58%
- Population Hoechst High Intensity Objects (%) [4]: 0%
- Population Membrane Permeable-Phenotype (%) [4]: 6.1% and 8.41%
- Population Mitochondria Different-Phenotype (%) [4]: 37.8% and 22.57%
- Population Mitotic Cells (%) [4]: 79.22% and 53.33%
- Population Normal (%) [4]: 100%
- Population Pyknosed Nuclei (%) [4]: 29.84% and 15.85%
- Population Tubulin-Different-Phenotype (%) [4]: 85.37% and 84.07%
- Total Cell Count [4]: 258 and 284
- Population Apoptotic (%) [5]: 53.33% and 35.71%
- Population Fragmented Nuclei (%) [5]: 8.78% and 7.97%
- Population Healthy Nuclei (%) [5]: 85.5% and 86.45%
- Population Hoechst High Intensity Objects (%) [5]: 0%
- Population Membrane Permeable-Phenotype (%) [5]: 0% and 4.61%
- Population Mitotic Cells (%) [5]: 46.67% and 64.29%
- Population Normal (%) [5]: 100%
- Population Pyknosed Nuclei (%) [5]: 5.73% and 5.58%
- Total Cell Count [5]: 262 and 251
- Population Apoptotic (%) [6]: 35.29% and 73.91%
- Population Fragmented Nuclei (%) [6]: 11.83% and 8.67%
- Population Healthy Nuclei (%) [6]: 83.6% and 83.67%
- Population Hoechst High Intensity Objects (%) [6]: 0%
- Population Membrane Permeable-Phenotype (%) [6]: 2.89% and 5.58%
- Population Mitochondria Different-Phenotype (%) [6]: 6.75% and 12.75%
- Population Mitotic Cells (%) [6]: 64.71% and 26.09%
- Population Normal (%) [6]: 100%
- Population Pyknosed Nuclei (%) [6]: 4.57% and 7.67%
- Population Tubulin-Different-Phenotype (%) [6]: 53.05% and 80.48%
- Total Cell Count [6]: 372 and 300
